Source: ChEMBL document CHEMBL4673248, “Discovery and Characterization of BAY 1214784, an Orally Available Spiroindoline Derivative Acting as a Potent and Selective Antagonist of the Human Gonadotropin-Releasing Hormone Receptor as Proven in a First-In-Human Study in Postmenopausal Women” (J Med Chem, 2020)
≈ marks a conversion by molar mass, not a printed value.

Tests used:
[1] = target: T1, Gonadotropin-releasing hormone receptor (Homo sapiens, UniProt P30968); assay: Antagonist activity at human GnRH receptor expressed in CHO-K1 cells assessed as inhibition of LHRH-induced response preincubated for 20 mins followed by LHRH addition and measured after 60 mins by TR-FRET assay; assay type: cell-based; settings: cho-k1
T1 sequence (P30968 whole entry): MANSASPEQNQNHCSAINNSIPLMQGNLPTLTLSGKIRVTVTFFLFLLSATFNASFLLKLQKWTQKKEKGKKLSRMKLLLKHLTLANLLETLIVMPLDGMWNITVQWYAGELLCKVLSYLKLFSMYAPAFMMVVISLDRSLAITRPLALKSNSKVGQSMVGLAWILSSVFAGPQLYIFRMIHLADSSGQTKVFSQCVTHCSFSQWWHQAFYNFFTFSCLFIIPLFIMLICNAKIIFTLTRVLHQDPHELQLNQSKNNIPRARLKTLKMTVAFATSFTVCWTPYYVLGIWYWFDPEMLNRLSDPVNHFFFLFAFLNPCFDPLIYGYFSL

[2] = target: T2, Gonadotropin-releasing hormone receptor (Rattus norvegicus, UniProt P30969); assay: Antagonist activity at rat GnRH receptor expressed in CHO-K1 cells assessed as inhibition of LHRH-induced response preincubated for 20 mins followed by LHRH addition and measured after 60 mins by TR-FRET assay; assay type: cell-based
T2 sequence (P30969 whole entry): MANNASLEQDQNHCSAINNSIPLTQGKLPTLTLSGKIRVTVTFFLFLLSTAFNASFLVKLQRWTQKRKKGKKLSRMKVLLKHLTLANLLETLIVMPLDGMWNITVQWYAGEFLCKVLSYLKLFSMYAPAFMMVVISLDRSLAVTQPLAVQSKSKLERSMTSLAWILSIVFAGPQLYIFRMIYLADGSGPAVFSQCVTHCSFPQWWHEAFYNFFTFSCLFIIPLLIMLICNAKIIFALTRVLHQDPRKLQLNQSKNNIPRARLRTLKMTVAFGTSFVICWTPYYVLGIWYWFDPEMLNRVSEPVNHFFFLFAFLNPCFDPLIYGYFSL
Summary of the method: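 Frozen rat-receptor cells: thawed, seeded overnight in serum-containing Ham's F12, Accutase-harvested, resuspended in serum-free medium with IP1-d2, 1 h at 37 °C. 1.0 × 10^4 cells/well, 20 min compound preincubation at rt, then 1× EC80 LHRH or buserelin in HEPES stimulation buffer pH 7.4 for 60 min at 37 °C. Tb-anti-IP1 lysis (1:38), HTRF read 60 min later.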

[3] = target: Voltage-gated inwardly rectifying potassium channel KCNH2 (Homo sapiens, UniProt Q12809); assay: Inhibition of human ERG expressed in HEK293 cells assessed as reduction in channel inward tail current by whole cell voltage clamp assay; assay type: cell-based
Voltage-gated inwardly rectifying potassium channel KCNH2, sequence (Q12809 whole entry): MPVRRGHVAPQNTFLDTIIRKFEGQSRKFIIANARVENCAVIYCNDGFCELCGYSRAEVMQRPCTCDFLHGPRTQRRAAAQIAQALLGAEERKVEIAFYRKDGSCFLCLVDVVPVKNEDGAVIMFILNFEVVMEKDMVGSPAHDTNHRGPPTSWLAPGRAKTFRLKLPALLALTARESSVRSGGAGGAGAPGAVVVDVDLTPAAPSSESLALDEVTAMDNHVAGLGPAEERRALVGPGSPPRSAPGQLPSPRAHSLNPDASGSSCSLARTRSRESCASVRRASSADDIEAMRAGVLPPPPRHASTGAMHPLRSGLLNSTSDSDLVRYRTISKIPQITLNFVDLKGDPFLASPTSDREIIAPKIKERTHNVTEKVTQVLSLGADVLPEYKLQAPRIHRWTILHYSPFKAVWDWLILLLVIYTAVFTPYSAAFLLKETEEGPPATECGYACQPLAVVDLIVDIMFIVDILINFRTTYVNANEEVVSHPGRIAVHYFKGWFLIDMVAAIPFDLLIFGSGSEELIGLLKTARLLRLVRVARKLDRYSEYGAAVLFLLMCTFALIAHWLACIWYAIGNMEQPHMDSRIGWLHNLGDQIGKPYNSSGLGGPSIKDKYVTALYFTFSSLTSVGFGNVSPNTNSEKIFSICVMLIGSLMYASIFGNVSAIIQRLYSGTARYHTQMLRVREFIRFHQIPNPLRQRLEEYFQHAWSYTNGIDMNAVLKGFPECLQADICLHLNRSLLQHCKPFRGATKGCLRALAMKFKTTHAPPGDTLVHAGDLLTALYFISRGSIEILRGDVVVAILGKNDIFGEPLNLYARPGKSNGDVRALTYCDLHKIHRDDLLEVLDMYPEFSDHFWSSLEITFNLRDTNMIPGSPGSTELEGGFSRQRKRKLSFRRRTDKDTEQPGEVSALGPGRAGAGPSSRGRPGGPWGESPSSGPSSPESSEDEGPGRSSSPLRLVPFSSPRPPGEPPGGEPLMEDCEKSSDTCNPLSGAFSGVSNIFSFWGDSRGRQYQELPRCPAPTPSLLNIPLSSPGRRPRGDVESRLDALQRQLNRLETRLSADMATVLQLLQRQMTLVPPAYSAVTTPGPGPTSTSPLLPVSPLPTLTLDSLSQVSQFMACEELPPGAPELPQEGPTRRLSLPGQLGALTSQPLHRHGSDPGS

[4] = Aqueous solubility of compound at pH 6.5 incubated for 24 hrs under shaking condition by HPLC-MS/MS analysis; assay type: physicochemical; settings: aqueous solution
Summary of the method: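 Compound from 1 mM DMSO solution, pH 6.5 buffer added, shaken 24 h at rt. Filtered, dissolved compound quantified by HPLC-MS/MS.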

[5] = target: T1, Gonadotropin-releasing hormone receptor; assay: Antagonist activity at human GnRH receptor expressed in CHO-K1 cells assessed as inhibition of buserelin-induced response preincubated for 20 mins followed by buserelin addition and measured after 60 mins by TR-FRET assay; assay type: cell-based; settings: cho-k1
[6] = test system: Rattus norvegicus; assay: Suppression of ovariectomized-induced increase in plasma luteinizing hormone level in Wistar Han rat at 30 mg/kg, ip measured after 1 hr relative to control; assay type: functional
Summary of the method: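 Ovariectomized rats given a single intraperitoneal injection at 30 mg/kg. Plasma LH measured 1 h later and compared with vehicle-treated animals.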

[7] = Oral bioavailability in Wistar rat at 2 mg/kg by LC-MS/MS analysis; assay type: ADME, organism-based; settings: in vivo
[8] = Lipophilicity, log D of the compound in pH 7.5 MeCN/H2O solution by reversed-phase HPLC analysis; assay type: physicochemical
Summary of the method: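 Indirect reversed-phase HPLC at pH 7.5, calibrated with n-alkan-2-ones C3–C16. Compounds applied as 0.67 mM DMSO stocks in MeCN/H2O (1:1).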

CC1N(S(=O)(=O)c2ccc(F)cc2)c2ccc(C(=O)NCc3ccccc3Cl)cc2C12CCNCC2 (stereo in doubt; 3a)
IC50 [1]: 99 nM | IC50 [2]: 27 nM | IC50 [3]: 1100 nM | solubility at 24 h [4]: 271 µg/mL (≈ 513 µM) | IC50 [5]: 172 nM | Activity [6]: 74% | bioavailability [7]: < 2% | chromatographic logD [8]: 2.8
